Assay outcomes (PubChem)
Compounds with a hit are over-represented: about 3.9% of the library has one in this group of screens.
UPR CHOP act: apoptotic UPR (CHOP) activation. activation, % at 10 µM. hit rate 0.34% among 330,000. CHO-CHOP luciferase reporter, luminescence; percent of tunicamycin response over DMSO baseline;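 active = at 10 µM dose, activation of 40% or more, normalized to positive control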
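System: CHO-CHOP luciferase reporter cell line; amount: 500 cells/well; buffer or medium: F12 medium containing 10% fetal bovine serum; incubation: 6 h compound exposure at 37 °C after overnight seeding; measured by: luciferase luminescence after 10 min with Steady-Glo reagent; evaluation: % reporter activation, DMSO baseline versus tunicamycin full activation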
tim10-1 inh: tim10-1 yeast growth inhibition | S. cerevisiae tim10-1 ts strain growth, BacTiter-Glo, 24 h | AID 463190 | hit rate 2.2% among 330,000 | inhibition, % at 20 µM;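 active = inhibition of at least 40%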;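 also: mutant grown at 25 °C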
tim23-1 inh: tim23-1 yeast growth inhibition. hit rate 1.3% among 330,000. S. cerevisiae tim23-1 growth, BacTiter-Glo luminescence, 24 h. inhibition, % at 20 µM;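 active = growth inhibition of the mutant yeast at or above 50%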;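 also: temperature-sensitive mutant grown at 25 °C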
UPR XBP1 act: activators of adaptive arm of unfolded protein response (XBP1); CHO-XBP1 luciferase reporter, IRE1-XBP1 UPR activation, luminescence; percent of tunicamycin response, DMSO as zero; activation, % at 20 µM; hit rate 0.33% among 330,000; AID 463104;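 active = versus positive control, 20 µM dose yields 30% or more activation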
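Assay system: IRE1-XBP1 luciferase reporter CHO line. Input: 1000 cells/well. Buffer or medium: F12 with 10% serum. Doses: 20 µM, 1% DMSO. Times: overnight seeding at 37 °C, 6 h compound treatment at 37 °C. Technique: Steady-Glo luciferase glow luminescence, 10 min after reagent addition.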
TIM10 inh: growth inhibitors of TIM10 yeast strain; S. cerevisiae TIM10 strain growth, BacTiter-Glo luminescence, 24 h; inhibition, % at 10 µM; hit rate 1.4% among 330,000; AID 463195;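 active = inhibition of 40% or more at the single tested concentration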;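 also: wild-type TIM10 isogenic control strain grown at permissive 25 °C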
UPR CHOP confirm: apoptotic UPR (CHOP) activation, confirmed; shares compounds with UPR CHOP act; CHO-CHOP cells, CHOP-luciferase reporter luminescence; percent of tunicamycin response, DMSO as zero; activation, % at 10 µM; hit rate 64% among 1,000; AID 463112; in the data active = activation above about 33%
XBP1 UPR conf: confirmation of adaptive unfolded protein response (XBP1) activators; AID 485299; shares compounds with UPR XBP1 act; CHO-XBP1 IRE1-XBP1 luciferase reporter, luminescence; activation, % at 20 µM; hit rate 63% among 1,000;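 active = reporter signal at least 30% of the positive control's activation in two or more of four replicate wells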
tim10-1 conf: confirmation of tim10-1 mutant yeast growth inhibitors | shares compounds with tim10-1 inh | S. cerevisiae tim10-1 ts strain growth, BacTiter-Glo, 24 h | inhibition, % at 20 µM | hit rate 56% among 7,400;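 active = inhibition of yeast growth at or above a set limit in either of two repeat tests at 20 µM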;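 also: tim10-1 mutant grown at permissive 25 °C to find synthetic lethal compounds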
tim10 confirm: confirmation of TIM10 yeast growth inhibitors; shares compounds with TIM10 inh; S. cerevisiae tim10 strain growth, BacTiter-Glo luminescence, 24 h; inhibition, % at 10 µM; hit rate 63% among 4,600;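 active = inhibition of yeast growth at or above a set limit in either of two replicates at 10 µM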; also: this counterscreen used the strain with wild-type TIM10
tim23-1 confirm: confirmation of tim23-1 mutant yeast growth inhibitors. hit rate 83% among 4,400. inhibition, % at 20 µM. shares compounds with tim23-1 inh. S. cerevisiae tim23-1 growth, BacTiter-Glo luminescence, 24 h;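 active = inhibition above about 39% in either of two replicate wells at 20 µM, limit read from the data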;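 also: temperature-sensitive tim23-1 mutant grown at 25 °C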
A number is an active result; . = inactive; / = no result given.

SMILES | UPR CHOP act | tim10-1 inh | tim23-1 inh | UPR XBP1 act | TIM10 inh | XBP1 UPR conf | others
O=C(c1ccc(Cl)cc1)C(CN1CCCC1)c1ccccc1 (configuration not stated) | 150.9 | 61.6 | 56.8 | . | 46.3 | / | UPR CHOP confirm=169.7;tim10-1 conf=.;tim10 confirm=51.0;tim23-1 confirm=.
CC(=O)n1cc(C(C[N+](=O)[O-])SCCN)c2ccccc21 (configuration not stated) | 138.4 | . | 89.2 | . | 91.3 | / | UPR CHOP confirm=.;tim10 confirm=91.6;tim23-1 confirm=.
CCOc1cc(/C=C2\CCCc3c2nc2ccccc2c3C(=O)O)ccc1OC | . | . | . | . | . | /
Oc1c(C(c2ccccn2)N2CCC(Cc3ccccc3)CC2)cc(Cl)c2cccnc12 (configuration not stated) | 42.8 | 43.4 | 54.9 | . | . | / | UPR CHOP confirm=73.7;tim10-1 conf=.;tim23-1 confirm=68.5
O=C(Nc1cccc(Cl)c1)c1nc[nH]c1C(=O)NCCCCNC(=O)c1[nH]cnc1C(=O)Nc1cccc(Cl)c1 | . | . | . | 60 | . | .
COc1ccc(C(C)NC(=S)NC2CCCC2)cc1OC (configuration not stated) | . | . | . | . | . | /
Cc1cc(C)nc(-n2nc(C)cc2Nc2ccccc2)n1 | 59 | 41 | . | . | . | / | UPR CHOP confirm=.;tim10-1 conf=.
O=c1[nH]c2cc3c(cc2cc1C(c1nnnn1Cc1ccccc1)N1CCCCCC1)OCCO3 (configuration not stated) | . | . | . | . | . | /
CCOC(=O)c1cnc(-n2nc(C)cc2C)nc1NC1CCCCC1 | 99.4 | . | 53.8 | 39.6 | . | . | UPR CHOP confirm=34.2;tim23-1 confirm=43.0
O=C(Oc1ccccc1/C=C\C(=O)c1cc2ccccc2o1)c1ccccc1 | 73.1 | 47.2 | 50.4 | . | 49.9 | / | UPR CHOP confirm=243.9;tim10-1 conf=41.5;tim10 confirm=30.9;tim23-1 confirm=48.9
Cc1cccc(-n2ncc3c(=O)[nH]c(SCC(=O)N4CC(=O)Nc5ccccc54)nc32)c1 | . | . | . | . | . | /
Cc1ccc(C)c2sc(N3CCN(C(=O)c4ccc([N+](=O)[O-])o4)CC3)nc12 | 82.8 | 70.1 | 72.8 | . | . | / | UPR CHOP confirm=60.8;tim10-1 conf=60.0;tim23-1 confirm=.
CCOC(=O)c1[nH]c(C)c(C(=O)OCc2ccccc2F)c1C | . | . | . | . | . | /
CC(=O)Nc1ccc(N=Cc2c(O)c(C(=O)Nc3ccccc3)cc3ccccc23)cc1 | 45.0 | 48.8 | 64.4 | 89.9 | 62.6 | . | UPR CHOP confirm=42.8;tim10-1 conf=.;tim10 confirm=.;tim23-1 confirm=.
Cc1cccc(OCCN2CSC(=S)N(C)C2)c1 | 58.8 | 41.7 | 59.4 | . | . | / | UPR CHOP confirm=35.4;tim10-1 conf=.;tim23-1 confirm=75.8
COc1ccc(NC(=O)Nc2ccc3c(c2)CCC3)cc1OC | . | . | . | . | . | /
Oc1ccc(-c2cn3ccccc3n2)cc1 | . | . | . | . | . | /
CC(C)C(NC(=O)c1ccc(C(C)(C)C)cc1)C(=O)NCc1ccccn1 (configuration not stated) | . | . | . | . | . | /
Oc1c(N=Nc2ccccn2)ccc2ccccc12 | 276 | 72 | 53 | . | 41 | / | UPR CHOP confirm=211;tim10-1 conf=53;tim10 confirm=46;tim23-1 confirm=76
O=C(Nc1ccc(N2CCOCC2)cc1)c1ccc([N+](=O)[O-])o1 | 56.9 | 55.3 | 55.0 | . | . | / | UPR CHOP confirm=61.4;tim10-1 conf=.;tim23-1 confirm=57.9
CCOC(=O)c1nnc(-c2ccccc2)nc1Oc1ccc(Cl)cc1 | . | . | . | 72 | . | 85
O=C(Nc1ccc(Cc2ccncc2)cc1)c1ccc([N+](=O)[O-])o1 | 63.3 | 67.1 | 70.8 | . | 44.9 | / | UPR CHOP confirm=78.2;tim10-1 conf=59.0;tim10 confirm=43.0;tim23-1 confirm=57.5
C/C(=N\NC(=O)c1cc2ccccc2cc1O)c1ccccn1 | 245 | 60 | . | . | . | / | UPR CHOP confirm=292;tim10-1 conf=.
Cc1cc(C(=O)c2ccccc2)c(NC(=O)CCl)s1 | 45 | . | 55 | . | . | / | UPR CHOP confirm=.;tim23-1 confirm=.
